Measurements reported in ChEMBL document CHEMBL3616459, “Antimicrobial peptides with potential for biofilm eradication: synthesis and structure activity relationship studies of battacin peptides” (J Med Chem, 2015).
Converted amounts (≈) assume the structure as drawn. The source made the active and inactive calls. The rule behind the calls is not given here. Non-standard residues stand in square brackets, D forms with d. Residues, ends and D or L forms follow the SMILES beside them. ξ: configuration not given here. *: point of attachment. Hexanoyl(4ξ-Me) = CCC(C)CCC(=O)*; dDab = NCC[C@@H](N)C(=O)O; Dab = NCC[C@H](N)C(=O)O

Legend:
[1] = system: Pseudomonas syringae pv. actinidiae; experiment: Antimicrobial activity against Pseudomonas syringae pv. actinidiae 16027 preformed biofilms after 48 hrs by crystal violet staining-based microscopy; type: functional
Method in brief: (§1)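 Psa16027 biofilms formed 48 h without peptide, then washed. 100 μL of peptide (1, 5 or 50 μM) in LB, or LB alone, added and incubated a further 24 h at 28 °C. Crystal violet staining followed, with A560 estimation of biofilm mass and microscopy.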

Pseudomonas aeruginosa [2] = experiment: Antimicrobial activity against Pseudomonas aeruginosa preformed biofilms at 10 to 50 uM after 48 hrs; type: functional, organism-based
Method in brief: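 Biofilms preformed 48 h without peptide, then washed. Peptide at 10, 50 or 100 μM in LB added and incubated a further 24 h at 37 °C. Live/dead BacLight staining on coverslips, then fluorescence microscopy at 1000×.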

Escherichia coli [3] = experiment: Bactericidal activity against Escherichia coli by time-kill assay; type: functional, organism-based
Method in brief: (§2)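 Time-kill assay. Overnight culture diluted in LB to mid-log phase, 10^5–10^8 CFU/mL; 100 μL added to 10 mL peptide in LB at 1×, 2×, 4× and 20× MIC. Incubated with shaking at 100 rpm, at 28 °C (Ea1501, Psa) or 37 °C (E. coli, P. aeruginosa, S. aureus). Samples at 0, 0.5, 1, 3, 6, 9 and 24 h serially diluted in 0.9% saline and plated; colonies counted after 24 h. Run in duplicate. Bactericidal means ≥2-log10 CFU/mL drop versus the no-antibiotic control.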

Pseudomonas aeruginosa [4] = experiment: Bactericidal activity against Pseudomonas aeruginosa assessed as reduction in bacterial count at 2 to 4 times MIC after 24 hrs by time-kill assay relative to control; type: functional; method in brief: as §2
[5] = system: Pseudomonas syringae pv. actinidiae; experiment: Antimicrobial activity against Pseudomonas syringae pv. actinidiae 16027 preformed biofilms at 5 to 10 uM after 24 hrs; type: functional; method in brief: as §1
Escherichia coli [6] = experiment: Bactericidal activity against Escherichia coli assessed as reduction in bacterial count at 2 to 4 times MIC after 24 hrs by time-kill assay relative to control; type: functional, organism-based; method in brief: as §2
Staphylococcus aureus [7] = experiment: Antimicrobial activity against Staphylococcus aureus preformed biofilms at 10 to 25 uM after 48 hrs; type: functional, organism-based
Pseudomonas aeruginosa [8] = experiment: Antimicrobial activity against Pseudomonas aeruginosa assessed as perturbed cell membrane at 2 times MIC measured after 24 hrs by scanning electron microscopy; type: functional, organism-based
Method in brief: (§3)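 Bacteria grown to OD600 0.3 in LB on glass slides for 24 h, then washed with 10 mM sodium phosphate pH 7.4. Treated 20 min with peptide in LB at twice the upper limit of its MIC, washed, and fixed in 4% glutaraldehyde 1 h. Dehydrated through graded ethanol, dried at 60 °C, platinum coated, and imaged by SEM at 10 kV.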

Staphylococcus aureus [9] = experiment: Inhibition of Staphylococcus aureus biofilm formation at 10 to 25 uM after 48 hrs; type: functional, organism-based
Method in brief: (§4)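 P. aeruginosa or S. aureus biofilms grown 48 h on coverslips in 12-well plates, with peptide added at inoculation at 5, 10, 25, 50 or 100 μM. Coverslips rinsed, dried at 50 °C and stained with BacLight (SYTO 9/propidium iodide) for 25 min in the dark at room temperature. Examined by fluorescence microscopy at 1000×.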

Staphylococcus aureus [10] = experiment: Bactericidal activity against Staphylococcus aureus by time-kill assay; type: functional, organism-based; method in brief: as §2
Staphylococcus aureus [11] = experiment: Antimicrobial activity against Staphylococcus aureus assessed as perturbed cell membrane at 2 times MIC measured after 24 hrs by scanning electron microscopy; type: functional, organism-based; method in brief: as §3
Escherichia coli [12] = experiment: Antimicrobial activity against Escherichia coli after 24 hrs by spectrophotometry; type: functional
Method in brief: (§5)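 Broth microdilution in Luria broth. Overnight culture from a single colony, grown at 28 °C (Ea1501, Psa) or 37 °C (E. coli, S. aureus), adjusted to OD600 0.6. Peptide dissolved in LB with 0.5% acetic acid as a dilution series; 50 μL peptide plus 50 μL culture per well, triplicates.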

Pseudomonas aeruginosa [13] = experiment: Antimicrobial activity against Pseudomonas aeruginosa assessed as outer membrane permeability at 0.5 to 100 uM measured after 1 min by N-phenylnaphthylamine uptake assay; type: functional, organism-based
Method in brief: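 Cells grown overnight in LB at 37 °C, then regrown to OD600 0.5, washed thrice and resuspended to OD600 0.5 in 10 mM phosphate buffer pH 7.0. Peptide (30 μL, 0.5–100 μM) added to 2.94 mL suspension, with NPN at 10 μM final. Fluorescence read at ex 350/em 420 nm, triplicate readings averaged.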

Erwinia amylovora [14] = experiment: Bactericidal activity against Erwinia amylovora 1501 at MIC […] by time-kill assay; type: functional, organism-based
Erwinia amylovora [15] = experiment: Bactericidal activity against Erwinia amylovora 1501 by time-kill assay; type: functional, organism-based; method in brief: as §2
Erwinia amylovora [16] = experiment: Bactericidal activity against Erwinia amylovora 1501 at 2 to 20 times MIC up to 6 hrs by time-kill assay; type: functional, organism-based; method in brief: as §2
Pseudomonas aeruginosa [17] = experiment: Bactericidal activity against Pseudomonas aeruginosa at 20 times MIC after 24 hrs by time-kill assay relative to control; type: functional, organism-based; method in brief: as §2
Escherichia coli [18] = experiment: Antimicrobial activity against Escherichia coli assessed as complete cell lysis at 2 times MIC measured after 24 hrs by scanning electron microscopy; type: functional, organism-based; method in brief: as §3
Staphylococcus aureus [19] = experiment: Antimicrobial activity against Staphylococcus aureus after 24 hrs by spectrophotometry; type: functional; method in brief: as §5
Staphylococcus aureus [20] = experiment: Bactericidal activity against Staphylococcus aureus at 1 to 2 times MIC after 24 hrs by time-kill assay; type: functional, organism-based; method in brief: as §2
Pseudomonas syringae [21] = experiment: Bactericidal activity against Pseudomonas syringae pv. actinidiae 16027 by time-kill assay; type: functional, organism-based; method in brief: as §2
Pseudomonas syringae [22] = experiment: Bactericidal activity against Pseudomonas syringae pv. actinidiae 16027 at 1 to 20 times MIC after 24 hrs by time-kill assay; type: functional, organism-based; method in brief: as §2
Pseudomonas aeruginosa [23] = experiment: Bactericidal activity against Pseudomonas aeruginosa at 20 times MIC after 9 hrs by time-kill assay relative to control; type: functional, organism-based; method in brief: as §2
Pseudomonas aeruginosa [24] = experiment: Inhibition of Pseudomonas aeruginosa biofilm formation at 10 to 50 uM after 48 hrs; type: functional, organism-based; method in brief: as §4
Pseudomonas aeruginosa [25] = experiment: Antimicrobial activity against Pseudomonas aeruginosa after 24 hrs by spectrophotometry; type: functional
[26] = Antimicrobial activity against Pseudomonas syringae pv. actinidiae 16027 after 24 hrs by spectrophotometry; type: functional; conditions: Pseudomonas syringae, 16027, 24 h; method in brief: as §5
Pseudomonas syringae [27] = experiment: Bactericidal activity against Pseudomonas syringae pv. actinidiae 16027 at 20 times MIC up to 1 hr by time-kill assay; type: functional, organism-based; method in brief: as §2
[28] = Hemolytic activity in mouse erythrocytes at 100 uM to 1 mM after 1 hr by spectrophotometry; type: ADME, cell-based, Erythrocyte; conditions: read-out: Activity
Method in brief: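 100 μL peptide (1 μM–1 mM in Tris buffer) plus 100 μL cells, incubated 1 h at 37 °C, triplicates. After centrifugation, supernatant A540 read. Percent hemolysis calculated relative to buffer (0%) and 0.1% Triton X-100 (100%) controls.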

Staphylococcus aureus [29] = experiment: Ratio of gentamycin MIC to compound MIC for Staphylococcus aureus after 24 hrs by spectrophotometry; type: functional
Pseudomonas syringae [30] = experiment: Bactericidal activity against Pseudomonas syringae pv. actinidiae 16027 at 4 times MIC up to 6 hrs by time-kill assay; type: functional, organism-based; method in brief: as §2
Escherichia coli [31] = experiment: Bactericidal activity against Escherichia coli assessed as reduction in bacterial count at 20 times MIC up to 3 hrs by time-kill assay relative to control; type: functional; method in brief: as §2
Pseudomonas aeruginosa [32] = experiment: Antimicrobial activity against Pseudomonas aeruginosa assessed as complete cell lysis at 2 times MIC […]; type: functional, organism-based
Erwinia amylovora [33] = experiment: Bactericidal activity against Erwinia amylovora 1501 at 2 to 20 times MIC after 9 hrs by time-kill assay; type: functional, organism-based; method in brief: as §2

Question: Which results are given for `CCC(C)CCC(=O)N[C@H](CCN)C(=O)N[C@@H](CCN)C(=O)N[C@@H](CCN)C(=O)N[C@@H](CC(C)C)C(=O)N[C@H](Cc1ccccc1)C(=O)N[C@@H](CCN)C(=O)N[C@@H](CCN)C(=O)N[C@@H](CC(C)C)C(N)=O` (stereo partly drawn) ({Hexanoyl(4ξ-Me)}-[dDab][Dab][Dab]L[dF][Dab][Dab]L-NH2)?
Answer: Activity [1]: Active; Activity (Pseudomonas aeruginosa [2]): Active; Activity (Escherichia coli [3]): Dose-dependent effect; Activity (Pseudomonas aeruginosa [4]): >2 deltalog10CFU/ml; Activity [5]: Active; Activity (Escherichia coli [6]): inactive; Activity (Staphylococcus aureus [7]): Active; Activity (Pseudomonas aeruginosa [8]): Active; inhibition (Staphylococcus aureus [9]): Active; Activity (Staphylococcus aureus [10]): Dose-dependent effect; Activity (Staphylococcus aureus [11]): Active; MIC (Escherichia coli [12]): 2.5 µM (≈ 2.51 µg/mL); Activity (Pseudomonas aeruginosa [13]): Active; Activity (Erwinia amylovora [14]): inactive; Activity (Erwinia amylovora [15]): Dose-dependent effect; Activity (Erwinia amylovora [16]): Active; Activity (Pseudomonas aeruginosa [17]): Active; Activity (Escherichia coli [18]): Active; MIC (Staphylococcus aureus [19]): 1 µM (≈ 1 µg/mL); Activity (Staphylococcus aureus [20]): Active; Activity (Pseudomonas syringae [21]): Dose-dependent effect; Activity (Pseudomonas syringae [22]): inactive; Activity (Pseudomonas aeruginosa [23]): Active; inhibition (Pseudomonas aeruginosa [24]): Active; MIC (Pseudomonas aeruginosa [25]): 1 µM (≈ 1 µg/mL); MIC [26]: 1 µM (≈ 1 µg/mL); Activity (Pseudomonas syringae [27]): Active; hemolysis at 1 h, 100 µM [28]: 1.79%; Ratio (Staphylococcus aureus [29]): 2; Activity (Pseudomonas syringae [30]): Active; Activity (Escherichia coli [31]): >3 deltalog10CFU/ml; Activity (Pseudomonas aeruginosa [32]): Active; Activity (Erwinia amylovora [33]): Active
